Measured values published in ChEMBL document CHEMBL3734668, “Evaluation of small molecule SecA inhibitors against methicillin-resistant Staphylococcus aureus” (Bioorg Med Chem, 2015).
pIC50: −log10 of the molar value. In brackets after ≈: the same amount, converted by molar mass. Activity calls are given as the source filed them. No cut-off for these calls is given here.

What was measured:
[1] = tested on: Staphylococcus aureus; test: Potency index, ratio of MIC for ampicillin to MIC for test compound against Methicillin resistant Staphylococcus aureus; format: functional
[2] = tested on: Staphylococcus aureus; test: Bactericidal activity against Methicillin sensitive Staphylococcus aureus ATCC 6538 assessed as CFU reduction at 30 uM for 1 hr; format: functional
Summary of the method: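 Log-phase LB cultures (OD600 ≈ 0.5) mixed with a range of inhibitor concentrations, shaken at 1,000 rpm, 37 °C, 1 hr, under normal room light. Cultures serially diluted in LB, plated on LB agar, incubated overnight at 37 °C. CFU counted; bactericidal effect taken as CFU reduction versus untreated control.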

[3] = target: T1, Protein translocase subunit SecA 1 (Staphylococcus aureus (strain NCTC 8325)) (UniProt O06446); test: Non-competitive inhibition of Staphylococcus aureus ATCC 35556 SecA1 liposomal ATPase activity in Xenopus laevis oocytes incubated for 3 hrs measured by Lineweaver-Burk plot analysis; format: cell-based
T1 sequence (whole entry): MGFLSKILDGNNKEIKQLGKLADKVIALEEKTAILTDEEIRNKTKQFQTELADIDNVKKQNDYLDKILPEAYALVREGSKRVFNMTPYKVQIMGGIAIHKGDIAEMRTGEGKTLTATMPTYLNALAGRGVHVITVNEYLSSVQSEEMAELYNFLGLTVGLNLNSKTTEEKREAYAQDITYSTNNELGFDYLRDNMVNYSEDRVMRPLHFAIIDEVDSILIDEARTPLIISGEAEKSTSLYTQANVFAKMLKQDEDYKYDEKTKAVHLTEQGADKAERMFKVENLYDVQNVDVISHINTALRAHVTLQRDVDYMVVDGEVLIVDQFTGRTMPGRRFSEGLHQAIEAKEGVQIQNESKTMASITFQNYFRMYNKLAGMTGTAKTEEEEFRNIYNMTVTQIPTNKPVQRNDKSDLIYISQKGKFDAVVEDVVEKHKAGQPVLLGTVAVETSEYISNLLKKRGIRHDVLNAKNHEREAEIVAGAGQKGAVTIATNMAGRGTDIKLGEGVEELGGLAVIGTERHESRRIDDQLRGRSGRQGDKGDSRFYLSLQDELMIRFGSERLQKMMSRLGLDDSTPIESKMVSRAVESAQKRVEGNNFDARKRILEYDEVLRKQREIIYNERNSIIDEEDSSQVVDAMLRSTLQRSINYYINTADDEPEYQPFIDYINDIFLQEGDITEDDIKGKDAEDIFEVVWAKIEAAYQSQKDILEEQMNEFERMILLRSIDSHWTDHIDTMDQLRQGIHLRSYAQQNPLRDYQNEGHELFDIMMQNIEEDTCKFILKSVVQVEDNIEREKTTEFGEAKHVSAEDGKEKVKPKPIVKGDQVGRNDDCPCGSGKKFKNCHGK
Summary of the method: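 SaSecA1-liposome plus proOmpA co-injected into Xenopus oocytes at varying ATP and inhibitor concentrations, incubated 3 hr at 23 °C, ion current recorded 1 min; n = 9-10. Inhibition mode assessed across ATP levels.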

[4] = tested on: Staphylococcus aureus; test: Bactericidal activity against Methicillin resistant Staphylococcus aureus Mu50 assessed as CFU reduction for 1 hr; format: functional, organism-based
Summary of the method: (§1)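 Log-phase Mu50 cultures (OD600 ≈ 0.5) mixed with a range of inhibitor concentrations, shaken 1,000 rpm at 37 °C for 1 hr under normal room light. Cultures then serially diluted in LB, plated on LB agar and incubated overnight at 37 °C. Activity expressed as reduction in CFU relative to untreated control containing matching DMSO.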

[5] = tested on: Staphylococcus aureus; test: Potency index, ratio of MIC for vancomysin to MIC for test compound against Methicillin resistant Staphylococcus aureus; format: functional
[6] = tested on: Staphylococcus aureus; test: Bacteriostatic activity against Staphylococcus aureus K2361 overexpressing NorA; format: functional
Summary of the method: (§2)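 Broth microdilution MIC per CLSI guidance in LB, 37 °C, shaking 250 rpm, 24 hr; run in triplicate in three separate experiments. MIC taken as lowest inhibitor concentration with no growth. Compounds from DMSO stocks; untreated controls carry equal DMSO.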

[7] = tested on: Staphylococcus aureus; test: Potency index, ratio of MIC for erythromycin to MIC for test compound against Methicillin resistant Staphylococcus aureus; format: functional
[8] = target: T2, Protein translocase subunit SecA 1 (Staphylococcus aureus (strain NCTC 8325), UniProt O06446); test: Inhibition of Staphylococcus aureus ATCC 35556 SecA1 liposomal ion channel activity in Xenopus laevis oocytes incubated for 3 hrs measured by recording ion current for 1 min; format: cell-based
T2 sequence (O06446 whole entry): T1 sequence (whole entry)
Summary of the method: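 Xenopus laevis oocytes injected at animal pole with 50 nl containing 120 ng liposomes, 120 ng SaSecA1, 14 ng proOmpA, 2 mM ATP, 1 mM Mg(OAc)2 plus varying inhibitor. Incubated 3 hr at 23 °C, then ion current recorded continuously 1 min.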

[9] = tested on: Staphylococcus aureus; test: Bactericidal activity against Methicillin resistant Staphylococcus aureus Mu50 assessed as CFU reduction at 30 uM for 1 hr; format: functional; summary of the method: as §1
[10] = tested on: Staphylococcus aureus; test: Bacteriostatic activity against Staphylococcus aureus N315 after 24 hrs; format: functional; settings: N315, 24 h; summary of the method: as §2
[11] = tested on: Staphylococcus aureus; test: Effect on general protein synthesis in Staphylococcus aureus Mu50 at 10 uM measured within 15 hrs; format: ADME, organism-based; settings: in vivo
[12] = tested on: Staphylococcus aureus; test: Bacteriostatic activity against Staphylococcus aureus ATCC 6538 after 24 hrs; format: functional; settings: ATCC 6538, 24 h
[13] = tested on: Staphylococcus aureus; test: Potency index, ratio of MIC for polymyxin B to MIC for test compound against Methicillin resistant Staphylococcus aureus; format: functional
[14] = tested on: Staphylococcus aureus; test: Potency index, ratio of MIC for kanamycin to MIC for test compound against Methicillin resistant Staphylococcus aureus; format: functional

CCCCCCC1c2ccc(O)cc2Oc2cc(O)ccc21
Ratio [1]: 250
Activity [2]: 2 log10CFU/ml
inhibition [3]: Active
Activity [4]: Dose-dependent effect
Ratio [5]: 2
MIC [6]: 4 µg/mL (≈ 13.4 µM)
Ratio [7]: 250
pIC50 [8]: 6.00
Activity [9]: >3 log10CFU/ml
MIC [10]: 4 µg/mL (≈ 13.4 µM)
Activity [11]: Non-toxic
MIC [12]: 4 µg/mL (≈ 13.4 µM)
Ratio [13]: 7
Ratio [14]: 250
